Reference: ChEMBL document CHEMBL1144562, “Synthesis of a new class of 2-anilino substituted nicotinyl arylsulfonylhydrazides as potential anticancer and antibacterial agents” (2007)
Converted amounts (≈) assume the structure as drawn.

Columns and labels:
EKVX = test: Antitumor activity against EKVX cells; type: functional; conditions: Homo sapiens
[1] = Antitumor activity against LOX IMV1 cells; type: functional; conditions: Homo sapiens
[2] = Antitumor activity against MALME 3M cells; type: functional; conditions: Homo sapiens
M14 = test: Antitumor activity against M14 cells; type: functional; conditions: Homo sapiens
SK-MEL-28 = test: Antitumor activity against SK-MEL-28 cells; type: functional; conditions: Homo sapiens
SK-MEL-5 = test: Antitumor activity against SK-MEL-5 cells; type: functional; conditions: Homo sapiens
How it was run: (§1)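 Tested in the NCI 60-human-tumour-cell-line panel at five concentrations, in 10-fold dilutions from 10^-4 to 10^-8 M. Three parameters were taken from the dose-response data, each as log10 of the molar concentration: GI50 (50% net growth inhibition), TGI (total growth inhibition) and LC50 (50% net cell death).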

UACC-257 = test: Antitumor activity against UACC257 cells; type: functional; conditions: Homo sapiens; how it was run: as §1
UACC-62 = test: Antitumor activity against UACC62 cells; type: functional; conditions: Homo sapiens; how it was run: as §1
OVCAR-4 = test: Antitumor activity against OVCAR4 cells; type: functional; conditions: Homo sapiens
SK-OV-3 = test: Antitumor activity against SKOV3 cells; type: functional; conditions: Homo sapiens; how it was run: as §1
A498 = test: Antitumor activity against A498 cells; type: functional; conditions: Homo sapiens
CAKI-1 = test: Antitumor activity against CAKI1 cells; type: functional; conditions: Homo sapiens
TK-10 = test: Antitumor activity against TK10 cells; type: functional; conditions: Homo sapiens; how it was run: as §1
PC-3 = test: Antitumor activity against PC3 cells; type: functional; conditions: Homo sapiens
DU-145 = test: Antitumor activity against DU145 cells; type: functional; conditions: Homo sapiens
MCF7 = test: Antitumor activity against MCF7 cells; type: functional; conditions: Homo sapiens
Hs-578T = test: Antitumor activity against HS578T cells; type: functional; conditions: Homo sapiens
MDA-MB-435 = test: Antitumor activity against MDA-MB-435 cells; type: functional; conditions: Homo sapiens
T47D = test: Antitumor activity against T47D cells; type: functional; conditions: Homo sapiens; how it was run: as §1
Escherichia coli = test: Antibacterial activity against Escherichia coli MTCC 448 after 18 hrs; type: functional; conditions: MTCC 448, 18 h
How it was run: (§2)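 Disc diffusion (Kirby–Bauer) on Mueller-Hinton agar inoculated with fresh bacteria at 1-5 × 10^4 cfu mL-1. Compounds were dissolved in DMF at a range of concentrations, and discs were placed in triplicate. Plates were incubated at 30 °C for 18 h. MIC was taken as the lowest concentration giving no visible bacterial growth on the plate.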

Pseudomonas aeruginosa = test: Antibacterial activity against Pseudomonas aeruginosa MTCC 424 after 18 hrs; type: functional; conditions: MTCC 424, 18 h; how it was run: as §2
Bacillus subtilis = test: Antibacterial activity against Bacillus subtilis MTCC 441 after 18 hrs; type: functional; conditions: MTCC 441, 18 h; how it was run: as §2
Vibrio = test: Antibacterial activity against Vibrio species after 18 hrs; type: functional; how it was run: as §2
CCRF-CEM = test: Antitumor activity against CCRF-CEM cells; type: functional; conditions: Homo sapiens
[3] = Antitumor activity against HL60 (TB) cells; type: functional, HL-60(TB); conditions: Homo sapiens, HL-60
How it was run: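 NCI 60-cell-line in vitro screen (leukaemia subpanel). Compound tested at five 10-fold dilutions from 10^-4 to 10^-8 M. Dose-response parameters: GI50 (concentration giving 50% net growth inhibition), TGI (total growth inhibition) and LC50 (50% net cell death), each reported as log10 of molar concentration.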

K562 = test: Antitumor activity against K562 cells; type: functional; conditions: Homo sapiens
MOLT-4 = test: Antitumor activity against MOLT4 cells; type: functional; conditions: Homo sapiens
HOP-62 = test: Antitumor activity against HOP62 cells; type: functional; conditions: Homo sapiens
HOP-92 = test: Antitumor activity against HOP92 cells; type: functional; conditions: Homo sapiens
NCI-H226 = test: Antitumor activity against NCI-H226 cells; type: functional; conditions: Homo sapiens
NCI-H460 = test: Antitumor activity against NCI-H460 cells; type: functional; conditions: Homo sapiens
HCC 2998 = test: Antitumor activity against HCC2998 cells; type: functional; conditions: Homo sapiens
HCT-116 = test: Antitumor activity against HCT116 cells; type: functional; conditions: Homo sapiens
HCT-15 = test: Antitumor activity against HCT15 cells; type: functional; conditions: Homo sapiens
HT-29 = test: Antitumor activity against HT29 cells; type: functional; conditions: Homo sapiens
KM12 = test: Antitumor activity against KM12 cells; type: functional; conditions: Homo sapiens
SW-620 = test: Antitumor activity against SW620 cells; type: functional; conditions: Homo sapiens; how it was run: as §1
SF-268 = test: Antitumor activity against SF268 cells; type: functional; conditions: Homo sapiens
SF-539 = test: Antitumor activity against SF539 cells; type: functional; conditions: Homo sapiens
SNB-75 = test: Antitumor activity against SNB75 cells; type: functional; conditions: Homo sapiens; how it was run: as §1
[4] = read-out: Log LC50 (the source's name) (converted)

SMILES: CC(=O)Nc1ccc(S(=O)(=O)NNC(=O)c2cccnc2Nc2ccc(Cl)cc2)cc1
- GI50 (EKVX): 49 µM
- LC50 (EKVX): > 100 µM
- TGI (EKVX; read-out: Log TGI (converted)): > 100 µM
- GI50 [1]: 24 µM
- LC50 [1]: > 100 µM
- TGI ([1]; read-out: Log TGI (converted)): > 100 µM
- GI50 [2]: > 100 µM
- CC50 [2, 4]: > 100 µM
- TGI ([2]; read-out: Log TGI (converted)): > 100 µM
- GI50 (M14): 11.5 µM
- LC50 (M14): > 100 µM
- TGI (M14; read-out: Log TGI (converted)): > 100 µM
- GI50 (SK-MEL-28): 23.4 µM
- LC50 (SK-MEL-28): > 100 µM
- TGI (SK-MEL-28; read-out: Log TGI (converted)): > 100 µM
- GI50 (SK-MEL-5): 5.62 µM
- LC50 (SK-MEL-5): > 100 µM
- TGI (SK-MEL-5; read-out: Log TGI (converted)): > 100 µM
- GI50 (UACC-257): 89.1 µM
- LC50 (UACC-257): > 100 µM
- TGI (UACC-257; read-out: Log TGI (converted)): > 100 µM
- GI50 (UACC-62): 8.91 µM
- LC50 (UACC-62): > 100 µM
- TGI (UACC-62; read-out: Log TGI (converted)): > 100 µM
- GI50 (OVCAR-4): 44.7 µM
- LC50 (lethal concentration, 50%) (OVCAR-4): > 100 µM
- TGI (OVCAR-4; read-out: Log TGI (converted)): > 100 µM
- GI50 (SK-OV-3): 57.5 µM
- CC50 (SK-OV-3; [4]): > 100 µM
- TGI (SK-OV-3; read-out: Log TGI (converted)): > 100 µM
- GI50 (A498): 18.6 µM
- LC50 (A498): > 100 µM
- TGI (A498; read-out: Log TGI (converted)): > 100 µM
- GI50 (CAKI-1): 9.12 µM
- LC50 (CAKI-1): > 100 µM
- TGI (CAKI-1; read-out: Log TGI (converted)): > 100 µM
- GI50 (TK-10): 25.1 µM
- LC50 (TK-10): > 100 µM
- TGI (TK-10; read-out: Log TGI (converted)): > 100 µM
- GI50 (PC-3): 29.5 µM
- LC50 (PC-3): > 100 µM
- TGI (PC-3; read-out: Log TGI (converted)): > 100 µM
- GI50 (DU-145): 34.7 µM
- LC50 (DU-145): > 100 µM
- TGI (DU-145; read-out: Log TGI (converted)): > 100 µM
- GI50 (MCF7): 4.37 µM
- LC50 (MCF7): > 100 µM
- TGI (MCF7; read-out: Log TGI (converted)): > 100 µM
- GI50 (Hs-578T): 24 µM
- CC50 (Hs-578T; [4]): > 100 µM
- TGI (Hs-578T; read-out: Log TGI (converted)): > 100 µM
- GI50 (MDA-MB-435): 3.24 µM
- LC50 (MDA-MB-435): > 100 µM
- TGI (MDA-MB-435; read-out: Log TGI (converted)): > 100 µM
- GI50 (T47D): 6.31 µM
- CC50 (T47D; [4]): > 100 µM
- TGI (T47D; read-out: Log TGI (converted)): > 100 µM
- MIC (Escherichia coli): 18 µg/mL (≈ 39.1 µM)
- MIC (Pseudomonas aeruginosa): > 25 µg/mL
- MIC (Bacillus subtilis): 17 µg/mL (≈ 37 µM)
- MIC (Vibrio): 18 µg/mL (≈ 39.1 µM)
- LC50 (CCRF-CEM): > 100 µM
- TGI (CCRF-CEM; read-out: Log TGI (converted)): > 100 µM
- GI50 (CCRF-CEM; read-out: pGI50 (converted)): 21.4 µM
- GI50 [3]: 9.77 µM
- LC50 [3]: > 100 µM
- TGI ([3]; read-out: Log TGI (converted)): > 100 µM
- GI50 (K562): 8.51 µM
- LC50 (K562): > 100 µM
- TGI (K562; read-out: Log TGI (converted)): > 100 µM
- GI50 (MOLT-4): 50.1 µM
- LC50 (MOLT-4): > 100 µM
- TGI (MOLT-4; read-out: Log TGI (converted)): > 100 µM
- GI50 (HOP-62): > 100 µM
- CC50 (HOP-62; [4]): > 100 µM
- TGI (HOP-62; read-out: Log TGI (converted)): > 100 µM
- GI50 (HOP-92): > 100 µM
- CC50 (HOP-92; [4]): > 100 µM
- TGI (HOP-92; read-out: Log TGI (converted)): > 100 µM
- GI50 (NCI-H226): 42.7 µM
- CC50 (NCI-H226; [4]): > 100 µM
- TGI (NCI-H226; read-out: Log TGI (converted)): > 100 µM
- GI50 (NCI-H460): 4.68 µM
- LC50 (NCI-H460): > 100 µM
- TGI (NCI-H460; read-out: Log TGI (converted)): > 100 µM
- GI50 (HCC 2998): 8.32 µM
- LC50 (HCC 2998): > 100 µM
- TGI (HCC 2998; read-out: Log TGI (converted)): > 100 µM
- GI50 (HCT-116): 7.24 µM
- LC50 (HCT-116): > 100 µM
- TGI (HCT-116; read-out: Log TGI (converted)): > 100 µM
- GI50 (HCT-15): 13.8 µM
- LC50 (HCT-15): > 100 µM
- TGI (HCT-15; read-out: Log TGI (converted)): > 100 µM
- GI50 (HT-29): 3.98 µM
- LC50 (HT-29): > 100 µM
- TGI (HT-29; read-out: Log TGI (converted)): > 100 µM
- GI50 (KM12): 4.17 µM
- CC50 (KM12; [4]): > 100 µM
- TGI (KM12; read-out: Log TGI (converted)): > 100 µM
- GI50 (SW-620): 7.59 µM
- CC50 (SW-620; [4]): > 100 µM
- TGI (SW-620; read-out: Log TGI (converted)): > 100 µM
- GI50 (SF-268): 21.9 µM
- LC50 (SF-268): > 100 µM
- TGI (SF-268; read-out: Log TGI (converted)): > 100 µM
- GI50 (SF-539): 15.5 µM
- LC50 (SF-539): > 100 µM
- TGI (SF-539; read-out: Log TGI (converted)): 75.9 µM
- GI50 (SNB-75): 5.5 µM
- CC50 (SNB-75; [4]): > 100 µM
- TGI (SNB-75; read-out: Log TGI (converted)): > 100 µM
